Most compounds without a hit are left out; they make up all but 2.1% or so of the library.
MEKK2wt PB1 HTS: modulators of MEK5 binding to wildtype MEKK2, primary screen, biochemical, multiplex bead flow cytometry, Alexa488-MEK5; Mitogen-activated protein kinase kinase kinase 2 (Homo sapiens), Q9Y2U5; Alexa488-MEK5 binding to MEKK2 WT; actives lie on both sides; binding response (% of control), % at 10 µM; 290,000 tested, 1.1% active; AID 1531, 2009; in the data active means binding response below about 67% or above about 130%
MEKK3 PB1 HTS: modulators of MEKK3-MEK5 PB1 binding, primary screen, biochemical, wildtype MEKK3, multiplex bead flow cytometry, Alexa488-MEK5 | 290,000 tested, 1.4% active | binding response (% of control), % at 10 µM | Mitogen-activated protein kinase kinase kinase 3 (Homo sapiens), Q99759 | bead-based flow cytometry, Alexa488-MEK5 binding to MEKK3; actives lie on both sides; 0 = blocked by unlabeled MEK5, 100 = vehicle;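 active means binding response more than 3 SD above or below the average of its plate-row segment, actives on both sides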;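 further: Alexa488 bead fluorescence after subtracting the streptavidin-only scavenger bead signal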
STK33 kinase inh: inhibitors of purified STK33 kinase, primary screen, biochemical, ADP-Glo luminescence, homogeneous, cell-free. 320,000 tested, 0.073% active. Serine/threonine-protein kinase 33 (Homo sapiens), Q9BYT3. MBP phosphorylation. AID 2661, 2010. inhibition, % at 10 µM;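 active means inhibition at or above 25%, using the most active replicate where run in duplicate; inactive means inhibition below 25%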
GSK3beta inhib: human GSK3beta kinase inhibitors, primary screen, biochemical, cell-free homogeneous, HTS | activity score (negative = inhibition), % at 10 µM | 300,000 tested, 0.038% active | GST-GSK3beta kinase, ADP-Glo luminescence, 60 min; hits give low values | Glycogen synthase kinase-3 beta (Homo sapiens), P49841 | AID 2097, 2009;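 active means more than half of replicate wells score below -50%, meaning over 50% inhibition versus plate controls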
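test system = GST-tagged human GSK3beta kinase, cell-free | reagent = 25 µM ATP with peptide substrate | dosing = one dose of 10 µM per compound | schedule = 60 min reaction, RT | detection = luminescent ADP-Glo measurement of ADP formed | control set = DMSO neutral wells and GW8510 at 20 µM as positive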
GSK3A inh: blockers of GSK3A enzyme activity – biochemical, luminescence, cell-free homogeneous, HTS, primary screen. inhibition, % at 10 µM. GSK-3 alpha kinase, ADP-Glo luminescence, 60 min. Glycogen synthase kinase-3 alpha (Homo sapiens), P49840. 320,000 tested, 0.1% active;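 active means more than half of replicates show inhibition above 20%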;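 further: GST-tagged GSK-3 alpha with peptide substrate and 25 µM ATP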
Target sequence (P49840 whole entry, looked up): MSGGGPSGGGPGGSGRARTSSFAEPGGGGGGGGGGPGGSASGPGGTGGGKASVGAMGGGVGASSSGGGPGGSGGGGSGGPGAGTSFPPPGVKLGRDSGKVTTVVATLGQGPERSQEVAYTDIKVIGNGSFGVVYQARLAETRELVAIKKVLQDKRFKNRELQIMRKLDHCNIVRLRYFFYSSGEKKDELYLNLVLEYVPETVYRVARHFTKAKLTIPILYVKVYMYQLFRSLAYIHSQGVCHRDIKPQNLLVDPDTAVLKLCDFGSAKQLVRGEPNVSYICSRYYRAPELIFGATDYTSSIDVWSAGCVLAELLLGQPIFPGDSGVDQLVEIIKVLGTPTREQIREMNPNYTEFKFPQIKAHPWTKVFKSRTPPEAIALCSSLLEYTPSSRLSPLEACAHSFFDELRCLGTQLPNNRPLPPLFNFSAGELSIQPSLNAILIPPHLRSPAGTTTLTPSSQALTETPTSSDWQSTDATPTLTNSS
MEKK2 mut-MEK5: MEK5 binding signal on mutant MEKK2 PB1, primary screen, biochemical, multiplex bead flow cytometry, Alexa488-MEK5 | Alexa488-MEK5 binding to MEKK2 mutant | 290,000 tested, 0.35% active | percent response, % at 10 µM; in the data active means percent response above about 24%, passing the limit was not always enough
MEKK2wt confirm: modulators of MEK5 binding to wildtype MEKK2, confirmation, biochemical, single concentration, multiplex bead flow cytometry. shares compounds with MEKK3 PB1 HTS. binding response (% of control), % at 10 µM. 5,900 tested, 2.4% active. Alexa488-MEK5 binding to MEKK2 WT; actives lie on both sides; in the data active means binding response below about 16% or above about 210%; inactive means in between
MEKK2mut-MEK5: mutant MEKK2 PB1-MEK5 binding signal retest – biochemical, single concentration, multiplex bead flow cytometry, confirmation; shares compounds with MEKK3 PB1 HTS; Alexa488-MEK5 binding to MEKK2 mutant; AID 1893, 2009; 5,900 tested, 2% active; percent response, % at 10 µM; in the data active means percent response mostly above about 71%, no sharp cut-off; inactive means mostly below about 38%;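 further: higher means compound restores mutant binding toward wildtype level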
MEKK3 confirm: MEKK3 wild-type PB1 binding to MEK5, inhibitors, confirmation, biochemical, bead multiplex flow cytometry, single concentration, wildtype; 5,900 tested, 1.8% active; binding response (% of control), % at 10 µM; shares compounds with MEKK3 PB1 HTS; Alexa488-MEK5 binding to MEKK3; hits give low values; AID 1894, 2009;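 active means binding response below 72% of control, or above a set upper limit, though filed actives all read lower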
Numbers stand for hits; 0 = inactive; - = no result given; [ ] = remark or other dose.

SMILES	MEKK2wt PB1 HTS	MEKK3 PB1 HTS	STK33 kinase inh	GSK3beta inhib	GSK3A inh	MEKK2 mut-MEK5	MEKK2wt confirm	MEKK2mut-MEK5	MEKK3 confirm
CC(=O)c1cccc(NC(=O)NC(C)c2ccncc2)c1 (stereo not given)	0	0	0	0	0	0	-	-	-
CC1CCCCC1NC(=O)CSc1nnc(CC(=O)Nc2ccccc2F)n1C (stereo not given)	0	0	0	0	0	0	-	-	-
Nn1c(SCC(=O)Nc2ccc(S(N)(=O)=O)cc2)nnc1C(F)(F)F	0	0	0	0	0	0	-	-	-
O=C(CSc1ccc2nnc(-c3cccs3)n2n1)N1CCCC1	0	0	0	0	0	0	-	-	-
CCOC(=O)c1cnn(CCOC(=O)C2CC2)c1NC(=O)C1CC1	0	0	0	0	0	0	-	-	-
CN(C)n1cccc1/C=C(\C#N)S(=O)(=O)c1ccc(Cl)cc1	0	139	0	0	0	0	0	0	0
COCCC(=O)N1CCC(Oc2ccc(C(=O)NCCc3cnn(C)c3)cc2)CC1	0	0	0	0	0	0	-	-	-
O=C(c1ccccc1)c1ccc(Oc2ncccn2)cc1	-1.0[inhibitor]	0.0[inhibitor]	0	0	0	0	0	0	0
O=C(O)/C=C/c1ccc(S(=O)(=O)Nc2ccc(OCc3ccccc3)cc2)cc1	0	73[inhibitor]	0	0	0	0	0	0	0
COc1ccc(/C=N/NC(=O)Cn2cnc3c2c(=O)n(C)c(=O)n3C)c(OC)c1OC	0	71[inhibitor]	0	0	0	0	0	0	0
O=C(NC1CCSc2ccccc21)c1ccc(C(F)(F)F)cc1 (stereo not given)	0	0	0	0	0	0	-	-	-
Cc1cc(C)n(-c2ccnc3cc(Cl)ccc23)n1	0	0	0	0	0	0	-	-	-
O=C(NCc1cc2ccccc2[nH]1)c1ccccc1F	0	0	0	0	0	0	-	-	-
COc1cccc(NC(=S)N2CCN(c3ccc([N+](=O)[O-])cc3)CC2)c1	60[inhibitor]	60[inhibitor]	0	0	0	0	0	0	0
O=C(CSc1nc2ccccc2c(=O)n1-c1ccccc1)N1CCN(CCO)CC1	3.0[inhibitor]	2.0[inhibitor]	0	0	-	0	0	0	0
Cc1ccc(CN(CC(=O)N/N=C/c2ccco2)S(=O)(=O)c2ccc(C)cc2)cc1	0	0	0	0	0	0	-	-	-
Cc1ccc(-c2csc3nc(C)n(N)c(=O)c23)cc1	0	0	0	0	0	0	-	-	-
CCCCNC(=S)Nc1ccc2nc(N3CCN(CC)CC3)cc(C)c2c1	139	0	0	0	0	27	0	0	0
O=C(CCN1C(=O)[C@@H]2Cc3ccccc3CN2C1=O)Nc1cccc(F)c1	0	0	0	0	0	0	-	-	-
CCOc1ccccc1NC(=O)COC(=O)C1CCC(=O)N1 (stereo not given)	-	-	0	-	0	-	-	-	-
CCCCCCCCCCCCCCCC[n+]1cccc2ccccc21	157.0	133.0	50.0	-	0	0	252.0	165.0	0
Cc1nnc(SCc2ccccc2CSc2nnc(C)s2)s1	0	130	0	0	0	0	0	0	0
CSc1ccc(NC(=O)NCCCN2CCC(Cc3ccccc3)CC2)cc1	162	0	0	0	0	30	0	0	0
COCCNC(=S)N(CCc1c(C)[nH]c2ccc(Cl)cc12)Cc1cccnc1	0	0	0	0	0	24	0	0	0
CC1=Nc2ccccc2/C1=C\c1nc(-c2ccc(F)cc2)oc1O	7.0	9.0[inhibitor]	0	0	0	0	0	0	0
SMILES	MEKK2wt PB1 HTS	MEKK3 PB1 HTS	STK33 kinase inh	GSK3beta inhib	GSK3A inh	MEKK2 mut-MEK5	MEKK2wt confirm	MEKK2mut-MEK5	MEKK3 confirm
CCCc1cc(=O)[nH]c2nnc(SCC(=O)NCc3ccc4c(c3)OCO4)n12	-	-	0	0	0	-	-	-	-
COc1cccc(C(=O)N(c2ccccc2)C2C=CS(=O)(=O)C2)c1 (stereo not given)	0	0	0	0	0	0	-	-	-
CN(C)/C=N/c1nc2nccc(-c3ccccc3)n2n1	0	47[inhibitor]	0	0	0	0	0	0	0
Cc1ccc(S(=O)(=O)n2ccc3c(OCCOCCSCC(NC(=O)OC(C)(C)C)C(=O)O)cccc32)cc1 (stereo not given)	0	0	0	0	0	0	-	-	-
CCCc1c2c(cc3c(=O)cc(C(=O)OCC)oc13)CCCC2	0	0	0	0	0	0	-	-	-
C/C=C/c1ccc(OCCOc2cc(C=O)ccc2OC)c(OC)c1	0	0	0	0	0	0	-	-	-
CN(C(=S)Nc1ccc(SC(F)F)cc1)c1ccc(O)cc1	0	133	0	0	0	0	0	0	0
CCO/N=C(/c1nonc1N)N1CCN(c2ccc([N+](=O)[O-])cc2)CC1	0	129.0	0	0	0	0	0	0	0
c1coc(CNC2CCCCCCC2)c1	0	0	0	0	-	0	-	-	-
CN(Cc1ccccc1)C(=O)C1CCC(CNS(=O)(=O)c2cccc3cccnc23)CC1 (stereo not given)	0	131.0	0	0	0	0	0	0	0
COc1ccc(Oc2ccc(C(F)(F)F)cc2NC(=O)c2ccc(C)cc2)cc1	0	142	0	0	0	0	0	0	0
Cc1cc(N/N=C/c2ccccc2Cl)nc(NCc2ccccc2)n1	146	0	0	0	0	0	0	0	0
CCOC(=O)c1c(NC(=O)CCC(=O)N2CCOCC2)sc2c1CC(C)(C)OC2	0	79.0[inhibitor]	0	0	0	0	0	0	0
Cc1ccc(C(=O)Nn2c(O)c(C=C3N=c4ccccc4=N3)sc2=S)cc1	39[inhibitor]	0	0	0	0	0	0	0	0
O=C(/C=C/c1ccco1)NC(=S)Nc1ccc(N2CCCC2)cc1	0	142.0	0	0	0	0	0	0	0
O=C(CSc1ccc2nnc(-c3ccncc3)n2n1)Nc1nccs1	0	0	-	0	-	0	-	-	-
Cc1cc2nc3n(c2cc1C)CC1CC(C(=O)NCC2CC2)N(C)C31 (stereo not given)	0	0	0	0	0	0	-	-	-

Screens from PubChem BioAssay.
